Consider one compound from ChEMBL document CHEMBL5365541, “Designing peptide amphiphiles as novel antibacterials and antibiotic adjuvants against gram-negative bacteria” (Bioorg Med Chem, 2023).

The structures appear in SMILES notation. ≈ marks a conversion by molar mass, not a printed value. Calls of active or inactive are those of the source. Starred links: 1 amine or outer side, 2 acyl side, 3 side chain; linkers in the order of their positions; H or OH if unused. Non-standard residues stand in square brackets, D forms with d. Residues, ends and D or L forms follow the SMILES beside them. X1 = CCCCCCCCCCCCCCCCN([C@@H](CCCCN)C(=O)[*:2])[*:1]

For data set [1], the system named is Escherichia coli. The data set can be described thus: Synergistic antibacterial activity against Escherichia coli K12 incubated for 20 to 24 hrs in presence of vancomycin by checkerboard broth microdilution assay. Particulars: time 20-24 hrs. In kind it is functional. The method in brief:
(§1)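 Checkerboard broth microdilution. E. coli K12 or A. baumannii clinical isolate grown to mid-log (OD ~0.8) and diluted to ~10^5 CFU/mL in MHB. Two-fold dilutions of rifampicin or vancomycin run across the plate against two-fold PA dilutions down it. Incubated 20–24 h at 37 °C, OD read at 470 nm. FICi calculated from the combination MICs.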

A short description of data set [2]: Retention time of the compound by RP-HPLC analysis. The class given is physicochemical. The method in brief: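 Reverse-phase HPLC, linear gradient 0–100% acetonitrile in water with 0.1% TFA over 20 min; retention time recorded.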
Data set [3] relates to Acinetobacter baumannii. The data set can be described thus: Antibacterial activity against Acinetobacter baumannii incubated for 20 to 24 hrs by broth microdilution method. In kind it is functional. The note with it: time 20-24 hrs. The method in brief:
(§2)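 Broth microdilution: colonies suspended directly to 1.5×10^8 CFU/mL (0.5 McFarland), then diluted in Mueller–Hinton broth to ~10^5 CFU/mL final. PA stock 1 mg/mL in water, pH 7, serially diluted in MHB. Plates incubated 20–24 h at 37 °C. MIC = lowest concentration inhibiting growth, read as OD600 with optional 1% TTC staining. Triplicate.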
A general note: Broth dilution looks for growth in wells or tubes with falling amounts of substance.

The test system of data set [4] is Escherichia coli. The data set can be described thus: Antibacterial activity against Escherichia coli K12 incubated for 20 to 24 hrs by broth microdilution method. In kind it is functional. Particulars: time 20-24 hrs. An outline of the steps: as §2
Data set [5] deals with Staphylococcus aureus. The data set is described as follows: Antibacterial activity against methicillin-resistant Staphylococcus aureus JE2 incubated for 20 to 24 hrs by broth microdilution method. In kind it is functional. Particulars: time 20-24 hrs. The method in brief:
(§3)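 Broth microdilution in MHB: direct colony suspension at 0.5 McFarland diluted to ~10^5 CFU/mL final; peptide stock 1 mg/mL in water at pH 7, serially diluted. Incubated 20-24 h at 37 °C; MIC taken as the lowest concentration inhibiting growth (OD 600 nm, 1% TTC stain); triplicate; vancomycin and gentamicin as positive controls.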

Data set [6] concerns Staphylococcus aureus. The data set can be described thus: Antibacterial activity against methicillin-resistant Staphylococcus aureus 13C incubated for 20 to 24 hrs by broth microdilution method. Particulars: time 20-24 hrs. In kind it is functional. The method in brief: as §3
Data set [7] deals with Escherichia coli. The data set is described as follows: Synergistic antibacterial activity against Escherichia coli K12 assessed as fractional inhibitory concentration index incubated for 20 to 24 hrs in presence of vancomycin by checkerboard broth microdilution assay. In kind it is functional. Particulars: time 20-24 hrs. The method in brief: as §1
Data set [8] relates to Acinetobacter baumannii. The data set can be described thus: Synergistic antibacterial activity against Acinetobacter baumannii assessed as fractional inhibitory concentration index incubated for 20 to 24 hrs in presence of vancomycin by checkerboard broth microdilution assay. The class given is functional. The note with it: time 20-24 hrs. The method in brief:
as §1

Data set [9] has as its system Cell membrane. The data set can be described thus: Induction of inner membrane permeability in Escherichia coli K12 at 2 times FICI in presence of vancomycin by propidium iodide staining based spectrofluorometry. In kind it is subcellular. Particulars: dose 2.0 µg/ml. The method in brief: (§4)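 E. coli K12 grown in MHB to mid-log, washed twice in PBS, and diluted to 10^6 CFU/mL in 5 mM HEPES + glucose. Cells preincubated with […] at least 15 min at 37 °C. Then treated with agent at 1/8, 1× or 2× MIC, or with PA–vancomycin 1:1. Fluorescence read at ex 535 / em 615 nm. Polymyxin B as positive control; untreated cells as negative control.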

Data set [10] relates to Cell membrane. The data set can be described thus: Induction of inner membrane permeability in Escherichia coli K12 at 4 ug/mL by propidium iodide staining based spectrofluorometry. The class given is subcellular. Particulars: dose 4.0 µg/ml. The method in brief:
as §4

The test system of data set [11] is Cell membrane. The data set can be described thus: Induction of inner membrane permeability in Escherichia coli K12 by propidium iodide staining based spectrofluorometry. The class given is subcellular. The note with it: dose 4-64 µg/ml. An outline of the steps: as §4
Data set [12] deals with Cell membrane. The data set can be described thus: Induction of inner membrane permeability in Escherichia coli K12 at FICI in presence of vancomycin by propidium iodide staining based spectrofluorometry. The note with it: dose 4.0 µg/ml. The class given is subcellular. The method in brief:
as §4

Data set [13] deals with Staphylococcus aureus. The data set is described as follows: Antibacterial activity against methicillin resistant Staphylococcus aureus JE2 assessed as fold increase in MIC after 21 days in presence of vancomycin by broth microdilution method relative to MIC before 21 days. In kind it is functional. The note with it: time 21 day.
Data set [14] deals with Staphylococcus aureus. The data set can be described thus: Antibacterial activity against methicillin resistant Staphylococcus aureus JE2 assessed as fold increase in MIC after 21 days by broth microdilution method relative to MIC before 21 days. Particulars: time 21 day. The class given is functional.
The next data set deals with HEK293. The data set can be described thus: Cytotoxicity against HEK293 cells assessed as reduction in cell viability at 64 to 256 ug/ml incubated for 24 hrs by XTT assay. In kind it is toxicity, cell-based. The note with it: human, hek293, 24 h, dose 64-256 µg/ml. An outline of the steps: (§5)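 HEK-293 cells, passages 3–8, seeded at 5×10^4 per well and preincubated 24 h at 37 °C, 5% CO2. Medium replaced with serially diluted PA, final 8–256 µg/mL, for 24 h, in triplicate. XTT reagent (0.5 mg/mL) added for 4 h at 37 °C, then absorbance read at 600 nm.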

A short description of data set [15]: Hemolytic activity in human red blood cells assessed as hemolysis at 8 ug/ml incubated for 60 min relative to control. The class given is toxicity, cell-based, Erythrocyte. Particulars: at 8 µg/mL, read-out: Activity. An outline of the steps:
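Washed human RBCs at 0.25×10^8 cells/mL final in PBS, mixed with PA (stocks 16–1024 µg/mL, equal volume). Shaken 10 min, then incubated 60 min at 37 °C, 5% CO2. Cells pelleted at 1000 × g; supernatant hemoglobin read at OD405. 5% Triton X-100 taken as 100% hemolysis; water as negative control.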

Data set [16] is described as follows: Self assembly property of the compound assessed as zeta potential at 250 ug/mL at pH 7 measured after 2 hrs. The note with it: pH 7, 2 h, dose 250 µg/ml. In kind it is physicochemical. The method in brief:
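Peptide self-assembled at 1 mg/mL, pH 7, annealed 2 h at 80 °C, and aged overnight. Diluted to 250 µg/mL in water; zeta potential measured at 25 °C.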

A short description of data set [17]: Self assembly property of the compound assessed as formation of micelles at 1 mg/ml incubated overnight by transmission electron microscopy. In kind it is physicochemical. An outline of the steps: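 Samples were dissolved at 2 mM in water, pH 7, and left at room temperature overnight. Applied to copper grids for 5 min, blotted, and negatively stained with NanoVan for 30 s. Imaged by TEM at 120 kV.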

Data set [18] has as its system Escherichia coli. The data set is described as follows: Synergistic antibacterial activity against Escherichia coli K12 assessed as potentiation of vancomycin-induced antibacterial activity by measuring fold increase in vancomycin MIC incubated for 20 to 24 hrs by checkerboard broth microdilution assay relative to vancomycin alone. The class given is functional. The note with it: time 20-24 hrs. The method in brief:
as §1

Data set [19] deals with Escherichia coli. The data set is described as follows: Synergistic antibacterial activity against Escherichia coli K12 assessed as potentiation of vancomycin-induced antibacterial activity by vancomycin MIC incubated for 20 to 24 hrs by checkerboard broth microdilution assay. The class given is functional. Particulars: time 20-24 hrs. An outline of the steps:
as §1

Data set [20] is described as follows: Cytotoxicity against HEK293 cells assessed as cell viability up to 64 ug/ml incubated for 24 hrs by XTT assay relative to control. In kind it is toxicity, cell-based. The note with it: human, up to 64 µg/mL, read-out: Activity. The method in brief: as §5
For orientation: Formazan colour is commonly taken as a measure of viable cells.

For data set [21], the system named is Escherichia coli. The data set can be described thus: Ratio of MIC for Escherichia coli K12 at pH 5.5 to MIC for Escherichia coli K12 at pH 7.0.
The subject of data set [22] is Staphylococcus aureus. The data set is described as follows: Ratio of MIC for methicillin-resistant Staphylococcus aureus JE2 at pH 5.5 to MIC for methicillin-resistant Staphylococcus aureus JE2 at pH 7.0.

As usually defined, the MIC is the smallest concentration in the dilution series that meets the test's criterion for growth inhibition. As to `CCCCCCCCCCCCCCCCN[C@@H](CCCCN)C(=O)N[C@@H](Cc1c[nH]cn1)C(=O)N[C@@H](CCCCN)C(=O)N[C@@H](Cc1c[nH]cn1)C(=O)N[C@@H](CCCCN)C(=O)O` (H-[X1]HKHK-OH), the MIC in the data set with Escherichia coli [1] came to 4 µg/mL; with Acinetobacter baumannii [3], 64 µg/mL (≈ 71 µM); against Escherichia coli [4] it was 32 µg/mL (≈ 35.5 µM); with Staphylococcus aureus [5], 64 µg/mL (≈ 71 µM); against Staphylococcus aureus [6] it was 32 µg/mL (≈ 35.5 µM); with Escherichia coli [19] it was 4 µg/mL. Besides, the Retention_time in data set [2] came to 13.4 min. The entries for the “fractional inhibitory concentration index (FICI)” value in the data set on Escherichia coli [7] and in the data set on Acinetobacter baumannii [8] were 0.15 and 1, respectively. Moreover, the result in the data set with Cell membrane [9], in the data set with Cell membrane [10] and in the data set with Cell membrane [12] was Active. For the same compound, the Activity entry in the data set with Cell membrane [11] is “Dose-Dependent Effect”; with HEK293 it was “Non-Toxic”; in data set [16], 15.8 mV; in data set [17], “Active”. The “fold change (FC)” value is listed as 8 in the data set with Staphylococcus aureus [13], 8 in the data set with Staphylococcus aureus [14] and 32 in the data set on Escherichia coli [18]. Further, the hemolysis at 1 h, 8 ug/ml in [15] is 28.2%. For the same compound, in [20], the viability at 24 h turned out to be 100%. The Ratio in the data set with Escherichia coli [21] and in the data set on Staphylococcus aureus [22] was over 1 in each case.
